Test results: ChEMBL document CHEMBL3112482, “Nonclassical antifolates, part 5. Benzodiazepine analogs as a new class of DHFR inhibitors: synthesis, antitumor testing and molecular modeling study” (Eur J Med Chem, 2014)

Columns and labels:
[1] = test system: PC-3; assay: Growth inhibition of human PC3 cells at 10 uM after 48 hrs; assay type: functional; settings: PC-3, 48 h, read-out: GI
Outline: (§1)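 Single-dose primary screen in the NCI 60 human tumour cell line panel, run at the NCI facility. The panel covers nine subpanels: leukaemia, non-small cell lung, colon, CNS, melanoma, ovarian, renal, prostate and breast. Read-out was percent growth of treated cells, shown as a mean graph and reported as percent growth inhibition.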

[2] = test system: SK-MEL-2; assay: Growth inhibition of human SK-MEL-2 cells at 10 uM after 48 hrs; assay type: functional; settings: SK-MEL-2, 48 h, read-out: GI
Outline: (§2)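 NCI 60-cell-line disease-oriented human tumor panel, single-dose primary screen at 10 µM. Data given as mean-graph percent growth of treated cells, reported as percent growth inhibition (GI %).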

[3] = test system: T47D; assay: Growth inhibition of human T47D cells at 10 uM after 48 hrs; assay type: functional; settings: read-out: GI; outline: as §2
[4] = test system: SNB-75; assay: Growth inhibition of human SNB75 cells at 10 uM after 48 hrs; assay type: functional; settings: SNB-75, 48 h, read-out: GI; outline: as §2
[5] = Growth inhibition of human OVCAR4 cells at 10 uM after 48 hrs; assay type: functional; settings: OVCAR-4, 48 h, read-out: GI; outline: as §1
[6] = test system: SK-MEL-28; assay: Growth inhibition of human SK-MEL-28 cells at 10 uM after 48 hrs; assay type: functional; settings: SK-MEL-28, 48 h, read-out: GI; outline: as §2
[7] = Growth inhibition of human Hs 578T cells at 10 uM after 48 hrs; assay type: functional; settings: read-out: GI; outline: as §1
[8] = Growth inhibition of human NCI-ADR-RES cells at 10 uM after 48 hrs; assay type: functional; settings: read-out: GI; outline: as §1
[9] = test system: NCI-H460; assay: Growth inhibition of human NCI-H460 cells at 10 uM after 48 hrs; assay type: functional; settings: NCI-H460, 48 h, read-out: GI; outline: as §1
[10] = biological target: T1, Dihydrofolate reductase (Bos taurus, UniProt P00376); assay: Inhibition of bovine liver DHFR measured for every 1 min of 10 mins
T1 sequence (P00376 whole entry): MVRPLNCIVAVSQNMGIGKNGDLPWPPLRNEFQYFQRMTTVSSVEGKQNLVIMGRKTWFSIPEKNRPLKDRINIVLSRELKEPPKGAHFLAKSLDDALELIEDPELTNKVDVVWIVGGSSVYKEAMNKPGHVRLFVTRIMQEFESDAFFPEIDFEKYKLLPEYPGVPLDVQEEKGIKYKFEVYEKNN

[11] = test system: SK-OV-3; assay: Growth inhibition of human SKOV3 cells at 10 uM after 48 hrs; assay type: functional; settings: SK-OV-3, 48 h, read-out: GI; outline: as §2
[12] = Growth inhibition of human SF539 cells at 10 uM after 48 hrs; assay type: functional; settings: SF-539, 48 h, read-out: GI; outline: as §2
[13] = Cytotoxicity against human prostate cancer cells at 10 uM after 48 hrs; assay type: functional; settings: Cancer cell lines
[14] = test system: SNB-19; assay: Growth inhibition of human SNB19 cells at 10 uM after 48 hrs; assay type: functional; settings: SNB-19, 48 h, read-out: GI; outline: as §2
[15] = Growth inhibition of human EKVX cells at 10 uM after 48 hrs; assay type: functional; settings: read-out: GI; outline: as §1
[16] = test system: 786-0; assay: Growth inhibition of human 786-0 cells at 10 uM after 48 hrs; assay type: functional; settings: 786-0, 48 h, read-out: GI; outline: as §1
[17] = test system: MCF7; assay: Growth inhibition of human MCF7 cells at 10 uM after 48 hrs; assay type: functional; settings: MCF7, 48 h, read-out: GI; outline: as §1
[18] = test system: K562; assay: Growth inhibition of human K562 cells at 10 uM after 48 hrs; assay type: functional; settings: K562, 48 h, read-out: GI; outline: as §1
[19] = test system: A549; assay: Growth inhibition of human A549 cells at 10 uM after 48 hrs; assay type: functional; settings: A549, 48 h, read-out: GI; outline: as §1
[20] = test system: OVCAR-3; assay: Growth inhibition of human OVCAR3 cells at 10 uM after 48 hrs; assay type: functional; settings: OVCAR-3, 48 h, read-out: GI; outline: as §1
[21] = test system: TK-10; assay: Growth inhibition of human TK10 cells at 10 uM after 48 hrs; assay type: functional; settings: TK-10, 48 h, read-out: GI; outline: as §2
[22] = test system: NCI-H23; assay: Growth inhibition of human NCI-H23 cells at 10 uM after 48 hrs; assay type: functional; settings: NCI-H23, 48 h, read-out: GI; outline: as §1
[23] = Cytotoxicity against human CNS cancer cells at 10 uM after 48 hrs; assay type: functional; settings: Cancer cell lines
[24] = test system: HT-29; assay: Growth inhibition of human HT-29 cells at 10 uM after 48 hrs; assay type: functional; settings: HT-29, 48 h, read-out: GI; outline: as §1
[25] = Cytotoxicity against human renal cancer cells at 10 uM after 48 hrs; assay type: functional; settings: Cancer cell lines
[26] = test system: CCRF-CEM; assay: Growth inhibition of human CCRF-CEM cells at 10 uM after 48 hrs; assay type: functional; settings: read-out: GI; outline: as §1
[27] = Growth inhibition of human OVCAR5 cells at 10 uM after 48 hrs; assay type: functional; settings: OVCAR-5, 48 h, read-out: GI; outline: as §1
[28] = test system: NCI-H322M; assay: Growth inhibition of human NCI-H322M cells at 10 uM after 48 hrs; assay type: functional; settings: read-out: GI; outline: as §1
[29] = test system: SF-268; assay: Growth inhibition of human SF268 cells at 10 uM after 48 hrs; assay type: functional; settings: SF-268, 48 h, read-out: GI; outline: as §2
[30] = test system: OVCAR-8; assay: Growth inhibition of human OVCAR8 cells at 10 uM after 48 hrs; assay type: functional; settings: OVCAR-8, 48 h, read-out: GI; outline: as §1
[31] = test system: SW-620; assay: Growth inhibition of human SW620 cells at 10 uM after 48 hrs; assay type: functional; settings: SW-620, 48 h, read-out: GI; outline: as §2
[32] = Growth inhibition of human UO31 cells at 10 uM after 48 hrs; assay type: functional; settings: UO-31, 48 h, read-out: GI; outline: as §2
[33] = test system: NCI-H226; assay: Growth inhibition of human NCI-H226 cells at 10 uM after 48 hrs; assay type: functional; settings: NCI-H226, 48 h, read-out: GI; outline: as §1
[34] = test system: MDA-MB-231; assay: Growth inhibition of human MDA-MB-231 cells at 10 uM after 48 hrs; assay type: functional; settings: MDA-MB-231, 48 h, read-out: GI; outline: as §1
[35] = test system: BT-549; assay: Growth inhibition of human BT549 cells at 10 uM after 48 hrs; assay type: functional; settings: BT-549, 48 h, read-out: GI; outline: as §1
[36] = Growth inhibition of human UACC257 cells at 10 uM after 48 hrs; assay type: functional; settings: UACC-257, 48 h, read-out: GI; outline: as §2
[37] = test system: MOLT-4; assay: Growth inhibition of human MOLT4 cells at 10 uM after 48 hrs; assay type: functional; settings: MOLT-4, 48 h, read-out: GI; outline: as §1
[38] = test system: CAKI-1; assay: Growth inhibition of human CAKI-1 cells at 10 uM after 48 hrs; assay type: functional; settings: CAKI-1, 48 h, read-out: GI; outline: as §1
[39] = test system: SR; assay: Growth inhibition of human SR cells at 10 uM after 48 hrs; assay type: functional; settings: read-out: GI; outline: as §2

Nc1nc2c(c(-c3ccc(Cl)cc3)n1)CCC/C2=C\c1ccc(Cl)cc1
inhibition of growth at 10 µM [1]: < 30%
inhibition of growth at 10 µM [2]: < 30%
inhibition of growth at 10 µM [3]: < 30%
inhibition of growth at 10 µM [4]: < 30%
inhibition of growth at 10 µM [5]: < 30%
inhibition of growth at 10 µM [6]: < 30%
inhibition of growth at 10 µM [7]: < 30%
inhibition of growth at 10 µM [8]: < 30%
inhibition of growth at 10 µM [9]: < 30%
IC50 [10]: 17 µM
inhibition of growth at 10 µM [11]: < 30%
inhibition of growth at 10 µM [12]: < 30%
GI50 [13]: 12.3 µM
LC50 [13]: 95 µM
TGI [13]: 51.2 µM
inhibition of growth at 10 µM [14]: < 30%
inhibition of growth at 10 µM [15]: < 30%
inhibition of growth at 10 µM [16]: < 30%
inhibition of growth at 10 µM [17]: 66.9%
inhibition of growth at 10 µM [18]: 56.5%
inhibition of growth at 10 µM [19]: 33.3%
inhibition of growth at 10 µM [20]: 60.9%
inhibition of growth at 10 µM [21]: < 30%
inhibition of growth at 10 µM [22]: 38.9%
GI50 [23]: 13.7 µM
TGI [23]: 53.1 µM
CC50 ([23]; read-out: LC50 (the source's name)): 91.9 µM
inhibition of growth at 10 µM [24]: 92.3%
CC50 [25]: 78.4 µM
GI50 [25]: 14.7 µM
TGI [25]: 40.6 µM
inhibition of growth at 10 µM [26]: < 30%
inhibition of growth at 10 µM [27]: < 30%
inhibition of growth at 10 µM [28]: < 30%
inhibition of growth at 10 µM [29]: < 30%
inhibition of growth at 10 µM [30]: 58.8%
inhibition of growth at 10 µM [31]: 81.1%
inhibition of growth at 10 µM [32]: 32.2%
inhibition of growth at 10 µM [33]: < 30%
inhibition of growth at 10 µM [34]: < 30%
inhibition of growth at 10 µM [35]: < 30%
inhibition of growth at 10 µM [36]: < 30%
inhibition of growth at 10 µM [37]: 35.1%
inhibition of growth at 10 µM [38]: < 30%
inhibition of growth at 10 µM [39]: 79.2%
